# Assay outcomes deposited in PubChem BioAssay by several laboratories.
# Rows were chosen to be rich in hits. Some 3.1% of all compounds tested hit in one or more screens of this group.
# Ins promoter up – MIN6 insulin promoter up-regulation | AID 1625 | 0.3% of 190,000 active | MIN6 insulin promoter-GFP reporter, high-content imaging; stronger effect = higher value | z-score at 5 µM;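 active means z-score above 3 at 5 µM with at least 500 cells counted in the well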
# Insulin prom inh – TRM-6 insulin promoter activity inhibition; TRM-6 cells (human fetal islet line), insulin promoter-eGFP reporter, imaging; reporter expression induced with tamoxifen; inhibition, % at 2 µM; 0.9% of 130,000 active; AID 1273;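 active means inhibition above the mean plus 3 SD, with well images judged a real hit on visual review, cut at about 60% in these data, passing the limit was not always enough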
# BB579 growth dn – yeast BB579 growth reduction in restrictive medium; inhibition, % at 10 µM; 0.51% of 140,000 active; AID 804; S. cerevisiae BB579 growth, OD615, 48 h;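 active means inhibition above a set limit, 3 SD over the mean compound inhibition, cut at about 44% in these data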
#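 Material: Saccharomyces cerevisiae DeaD strain BB579, replicative lifespan model yeast; buffer or medium: CSMM-D restrictive synthetic medium containing dextrose (glucose); compound: 10 µM single dose, DMSO 0.25%; timing: 48 h compound exposure at 30 °C after 4 h preincubation; signal: turbidity as optical density at 615 nm; benchmarks: positive control amphotericin B 10 µg/mL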
# Yeast life ext – extends the lifespan of yeast | 0.68% of 130,000 active | AID 775 | S. cerevisiae growth with nicotinamide, OD615; deaD strain in restrictive glucose medium | inhibition of the nicotinamide effect, % at 10 µM;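 active means inhibition above a set limit, placed 3 SD over the median of all compounds, cut at about 26% in these data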;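 further: 0% = nicotinamide-treated wells and 100% = cells grown without nicotinamide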
#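 Buffer or medium: CSMM-D glucose medium, restrictive; test system: modified budding yeast, DeaD strain; compound: single dose 10 µM compound, 0.25% DMSO; schedule: culture preincubation 4 h, compound exposure 48 h, both 30 °C; detection: optical density (absorbance) at 615 nm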
# RAM network inh – inhibitors of the yeast RAM network | S. cerevisiae dse1pr::URA3 reporter, 5-FOA growth OD615, 2 d; analog-sensitive cbk1-as2 kinase mutant strain | inhibition, % at 50 µM | 1.8% of 190,000 active;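 active means inhibition above a set limit, 3 SD over mean compound inhibition, cut at about 8.4% in these data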;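 further: 0% = DMSO-only wells with no growth and 100% = 10 µM 1-NA-PP1 full growth; inhibition rescues growth on 5-FOA so higher OD means more RAM inhibition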
# * marks the source's active call; other numbers are inactive results; x = not tested or not shown.
SMILES,Ins promoter up,Insulin prom inh,BB579 growth dn,Yeast life ext,RAM network inh
CCOC(=O)c1c(N)nn(C(=O)C(C)C)c1-c1ccc(OC)cc1,0.27,79.3*,-75.2,-10.6,-0.3
CCc1ccc2c(c1)c1nc(C)sc1n2CC,0.41,x,31.4,-37.3,-1.6
Cc1cccc(Nc2nc(-c3ccccn3)cs2)n1,-1.19,-23.1,99.7*,-25.1,-1.2
CCOC(=O)c1c(C)oc2c1c(C(c1cccnc1)N1CCN(C)CC1)c(O)c1ccccc12 (configuration not stated),0.16,x,x,x,x
CCNc1nc(N)nc(-c2cc(Cl)ccc2O)n1,-0.87,61.5*,9.1,-6.0,4.2
O=C(/C=C/Sc1ccccc1)c1ccccc1,0.05,-31.5,-72.0,24.7,0.3
Cc1cc2c(c(=O)o1)C(c1cccs1)C(C#N)=C(N)O2 (configuration not stated),0.05,-29.6,-7.4,10.5,0.3
CCCn1nnc(NC(=O)c2cccc(OCc3ccccc3)c2)n1,0.91,42.9,-26.0,-21.9,4.6
CC(C)OC(=O)c1cn(-c2ccccc2)nc1-c1ccc2c(c1)OCCO2,x,55.6,0.6,-2.5,11.1*
COc1ccc(/C=C2/C(=O)N(Cc3ccccc3)N=C2C)cc1,0.1,-9.7,-56.4,26.7*,1.1
COc1cccc(N2CCN(c3ncccn3)CC2)c1,3.1*,x,-22.9,-5.4,0.7
COc1ccc(S(N)(=O)=O)cc1C(=O)NCCCN1CCN(c2ccc(C)cc2)CC1,-0.09,42.1,-22.4,58.2*,-0.3
CCc1nnc(NC(=O)c2nc3nc(C)cc(C)n3n2)s1,x,5.5,13.8,-4.6,-1.3
COc1ccc2[nH]c3c(=O)n4c(nc3c2c1)SCC4,-0.37,x,x,x,2.7
C/C(=C\C(=O)C(F)(F)F)Nc1ccc(C(F)(F)F)cc1,0.12,40.6,-28.7,-21.6,2.3
Cc1cccc(C(C#N)c2ccc(Cl)nn2)c1 (configuration not stated),1.66,x,x,x,-0.6
Oc1cccc2ccc(/C=C/c3cccs3)nc12,-0.62,43.5,58.6*,-18.1,-0.4
CC12C(=O)N(c3cccc4cccnc34)C(=O)C1C1C=CC2C1 (configuration not stated),0.38,x,45.7*,-7.8,1.2
COc1ccc2oc(=O)c(C(=O)C[n+]3cccc(C)c3)cc2c1,-0.11,x,x,x,1.4
CCc1nnc(NC(=O)CSc2nnc(-c3ccoc3C)n2-c2ccccc2)s1,x,81.4*,-17.0,-1.9,2.7
O=C(NCC(=O)N(c1ccc(F)cc1)C(C(=O)NC1CCCC1)c1cccnc1)c1cccs1 (configuration not stated),-0.16,x,x,x,8.9*
CCN(CC)CCCC(C)NC(=O)c1ccc(C(F)(F)F)cc1 (configuration not stated),1.63,x,x,x,1.8
O=c1cc(C(F)(F)F)[nH]c2ccc(OC(F)(F)F)cc12,0.97,x,x,x,x
CN1/C(=C\C=C2/SC(=S)N(CC(=O)O)C2=O)C(C)(C)c2ccccc21,-0.25,x,x,x,9.1*
Cc1ccc[n+](CC(=O)Nc2cc(C(F)(F)F)ccc2N2CCOCC2)c1,0.41,-66.7,x,x,0.3
SMILES,Ins promoter up,Insulin prom inh,BB579 growth dn,Yeast life ext,RAM network inh
CC(C)OCCCNC(=O)C1CCN(S(=O)(=O)N2CCCC2)CC1,-0.16,-42.9,x,x,0.5
O=C(NCCO)/C(=C\c1cccc([N+](=O)[O-])c1)NC(=O)c1ccco1,0.79,x,1.4,3.0,1.0
COC(=O)c1ccc(C)c(NS(=O)(=O)c2ccc(OC)cc2)c1,-1.54,100.0*,-44.2,0.6,-1.1
N=C1/C(=C\c2ccc(SCc3ccccc3)o2)C(=O)N=C2SC=NN12,-0.93,33.3,x,x,3.5
CCOCCCNC(=O)c1ccc(Br)cc1,-0.47,-54.0,46.9*,-24.7,0.3
CC(NC(=O)/C(C#N)=C/c1ccc(Cl)c([N+](=O)[O-])c1)c1ccccc1 (configuration not stated),-0.13,x,46.3*,5.4,4.5
CCOC(=O)c1cn[nH]c1NC(=S)Nc1ccc(Cl)cc1,-0.67,x,x,x,x
O=[N+]([O-])c1ccccc1-c1cc(-c2cc(Cl)ccc2O)n[nH]1,-1,-44.8,95.9*,-7.2,2.4
C=C(C)C1(O)OC(=O)C=C1OC (configuration not stated),1.29,x,x,x,2.2
COc1ccc(NC(=O)CN(C)Cc2c(F)cccc2Cl)cc1S(=O)(=O)N1CCCCC1,-0.19,-5.0,x,x,0.7
Cc1ccc(SCc2ccc(C(=O)Nc3cc([N+](=O)[O-])ccc3C)cc2)cc1,0.11,x,-18.6,-7.5,10.5*
COc1cccc(/C=N/NC(=O)c2nc(-c3ccccc3)cc(-c3ccccc3)n2)c1,0.54,3.3,-23.6,-1.8,2.7
CCOC(=O)CSc1nc(C(C)(C)C)nc2ccccc12,-0.49,4.8,x,x,-0.1
CC(=O)O[C@H]1CC(C)(C)C(=C=C/C(C)=C/C=C/C(C)=C/C=C/C=C(C)/C=C/C=C(\C)C(=O)C[C@@]23O[C@]2(C)C[C@@H](O)CC3(C)C)[C@](C)(O)C1,-0.01,x,x,x,x
O=C(CC(=O)c1cc(Cl)ccc1O)c1ccccc1,-0.62,-40.0,81.6*,-12.4,1.8
O=c1cc(C(F)(F)F)[nH]c2c(C(F)(F)F)cccc12,-0.41,-31.8,89.6*,-0.5,-1.8
CC(C)C12CN3CC(C(C)C)(CN(C1)C3(C)C)C2=O,x,-11.8,x,x,-0.7
COc1cc(/C=c2\sc3nc(-c4ccncc4)nn3c2=O)ccc1OC(C)=O,0.41,0.0,-38.8,32.6*,1.4
Fc1ccc2nc(Nc3nc4cc5c(cc4s3)OCO5)sc2c1,x,x,-8.5,-1.2,9.2*
COCCNC(=S)N(CCc1c(C)[nH]c2ccc(Cl)cc12)Cc1cccs1,-0.06,-110.8,x,x,9.8*
O=C(Cn1cnc2c(oc3ccccc32)c1=O)NCc1ccccc1,-0.88,x,8.2,-0.5,3.0
O=C(O)c1ccc(SCc2cnc(Cl)s2)cc1,x,42.9,97.2*,-18.0,0.1
CCCCn1c(CNC(=O)CCC)nc2ccccc21,-0.46,x,0.2,-1.1,-0.3
CCc1ccc(S(=O)(=O)NCCc2cn3ccsc3n2)s1,0.56,x,46.5*,11.3,0.2
CCCCP(=O)(CCCC)Cc1ccccc1,x,-253.3,-19.3,-6.6,-0.8
SMILES,Ins promoter up,Insulin prom inh,BB579 growth dn,Yeast life ext,RAM network inh
O=C(NCc1ccco1)c1cc([N+](=O)[O-])cc([N+](=O)[O-])c1,0.47,66.7*,-36.0,4.2,-0.3
Cc1ccccc1OC(=O)n1c(=S)oc2cc(Cl)ccc21,0.59,27.0,-33.7,80.4*,-0.9
O=C(COC(=O)c1cc([N+](=O)[O-])ccc1NCCO)c1ccc(Cl)cc1,1.01,x,-27.1,-7.4,1.0
O=C(Nc1ccccc1N1CCN(C(=O)c2ccccc2)CC1)c1cc2ccccc2o1,-1.74,-181.2,-32.2,4.5,8.5*
CCOC(=O)Cc1csc(NC(=O)CSc2nc(N)c3c(C)c(C)sc3n2)n1,x,100.0*,-32.7,-2.1,2.7
O=C1CC(SC(=Nc2ccccc2)Nc2ccccc2)C(=O)N1c1cccc2ccccc12 (configuration not stated),0,46.7,-32.6,-4.9,5.4
CCOC(=O)c1c(NC(=O)C2C3C=CC(C3)C2C(=O)O)sc2c1CCC(CC)C2 (configuration not stated),-0.08,26.7,-14.6,42.5*,1.4
COc1ccc(N(C)S(=O)(=O)c2cccc(C(=O)Nc3nc4ccccc4[nH]3)c2)cc1,-3.07,71.4*,x,x,3.5
